In paper PMC6044926 (ACS Omega, 2017):
Substitutions are numbered along the chain they refer to. In names and notes the source's numbering stands. Several values for one entry are separate records, joined by “and”; a condition that tells them apart may be missing. Identical values can stand only once. Entries after “also recorded” stand apart in the source; their conditions may differ. One block for each molecule: values may come before it.

Experiments:
[1] = molecular target: T1, TPMT*6 (Y180F) (Homo sapiens, UniProt P51580, Y180F); assay: Thermal denaturation monitored as ANS fluorescence emission at 475 nm, TPMT*6; format: binding; conditions: ANS emission at 475 nm, ANS in 20-fold molar excess (60 μM)
T1 sequence (P51580 1-245 Y180F): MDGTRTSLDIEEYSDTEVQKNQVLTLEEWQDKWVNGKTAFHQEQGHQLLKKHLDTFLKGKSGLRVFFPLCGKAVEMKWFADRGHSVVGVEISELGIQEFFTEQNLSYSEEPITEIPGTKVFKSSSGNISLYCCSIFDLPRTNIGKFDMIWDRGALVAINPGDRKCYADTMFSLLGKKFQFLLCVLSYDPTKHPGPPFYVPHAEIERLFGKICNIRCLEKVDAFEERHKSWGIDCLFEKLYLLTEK
In short: (§1)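 Scanned 18 to 80 °C in 2° steps. Excitation 360 nm, emission 400–600 nm. Tm taken from the relative change in maximum intensity at 475 nm, three independent measurements.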

[2] = molecular target: T1, TPMT*6 (Y180F); assay: Thermal denaturation by CD at 222 nm in the presence of ligand, TPMT*6; format: binding
In short: (§2)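 Far-UV CD thermal unfolding at 222 nm, 18 to 80 °C in 2° steps, 10 scans over 60 s per step. Sample was 3 μM purified recombinant TPMT in 20 mM potassium phosphate pH 7.3, 75 mM NaCl, 2% glycerol, 0.5 mM TCEP, 4 mm cuvette. Run without ligand, with 30 μM SAM, or with 60 μM ANS. Tm fitted from three independent measurements.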

[3] = molecular target: T2, TPMT*8 (R215H) (Homo sapiens, UniProt P51580, R215H); assay: Thermal denaturation monitored as ANS fluorescence emission at 475 nm, TPMT*8; format: binding; conditions: ANS emission at 475 nm, ANS in 20-fold molar excess (60 μM)
T2 sequence (P51580 1-245 R215H): T1 sequence (P51580 1-245 Y180F) with F180Y, R215H
In short: as §1

[4] = molecular target: T2, TPMT*8 (R215H); assay: Thermal denaturation by CD at 222 nm in the presence of ligand, TPMT*8; format: binding
In short: as §2

[5] = molecular target: T3, TPMTwt (Homo sapiens, UniProt P51580); assay: Thermal denaturation monitored as ANS fluorescence emission at 475 nm, TPMTwt; format: binding; conditions: ANS emission at 475 nm, ANS in 20-fold molar excess (60 μM)
T3 sequence (P51580 1-245): T1 sequence (P51580 1-245 Y180F) with F180Y
In short: as §1

[6] = molecular target: T2, TPMT*8 (R215H); assay: ITC binding of SAM and ANS to TPMT*8
In short: (§3)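 Isothermal titration calorimetry at 25 °C (reference power 7 μcal s−1) of ~50 μM His-tag-cleaved recombinant human TPMT (residues 1–245; E. coli BL21-CodonPlus(DE3)-RIL; Ni-NTA and gel filtration). Thirteen injections per run, at least three runs per variant–ligand pair, fitted to a binding model.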

[7] = molecular target: T3, TPMTwt; assay: Thermal denaturation by CD at 222 nm in the presence of ligand, TPMTwt; format: binding
In short: as §2

[8] = molecular target: T3, TPMTwt; assay: ITC binding of SAM and ANS to TPMTwt; conditions: dissociation constant, 25 °C
In short: as §3

[9] = molecular target: T4, TPMT (Homo sapiens, UniProt P51580); assay: ANS and SAM binding to TPMT, all investigated variants; conditions: dissociation constant, ANS, ITC (fluorescence and ITC)
T4 sequence (P51580 1-245): T1 sequence (P51580 1-245 Y180F) with F180Y
In short: as §3

[10] = molecular target: T1, TPMT*6 (Y180F); assay: ITC binding of SAM and ANS to TPMT*6
In short: as §3

[11] = TPMT enzyme activity on purified recombinant protein, 6-MP as substrate; format: biochemical, human; conditions: 6-MP as thiopurine substrate
In short: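 Activity of purified recombinant TPMT measured as rate of 6-methyl-mercaptopurine formation from 6-MP, with 14C-labelled S-adenosyl-L-methionine as methyl donor, following an earlier published protocol.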

[12] = Thermal denaturation of the TPMT variants by CD at 222 nm, no ligand; format: physicochemical, human; conditions: 3 μM protein, pH 7.3
In short: as §2

[13] = cited from earlier work
[14] = CD at 222 nm, ANS in 20-fold molar excess (60 μM), 3 μM protein
[15] = SAM in 10-fold molar excess (30 μM), 3 μM protein

thermal melting temperature, fluorescence, +ANS [1]: 49.6 °C and 49.6 ± 0.4 °C
thermal melting temperature, +ANS [2, 14]: 48.6 °C and 48.6 ± 0.7 °C
increase of Tm on addition of ANS ([2]; CD at 222 nm, versus no ligand): 7.2 °C
thermal melting temperature, fluorescence, +ANS [3]: 54.1 °C and 54.1 ± 0.3 °C
thermal melting temperature, +ANS [4, 14]: 51.5 °C and 51.5 ± 0.4 °C
increase of Tm on addition of ANS ([4]; CD at 222 nm, versus no ligand): 5.0 °C
thermal melting temperature, fluorescence, +ANS [5]: 54.1 °C and 54.1 ± 0.5 °C
Kd [6]: 202 ± 11 nM
thermal melting temperature, +ANS [7, 14]: 53.8 °C and 53.8 ± 0.5 °C
increase of Tm on addition of ANS ([7]; CD at 222 nm, versus no ligand): 7.4 °C
Kd ([8]; ANS): 219 ± 58 nM
Kd [9]: ~200 nM and 200 nM
Kd [10]: 187 ± 32 nM
Molecule: O=S(=O)(O)c1cccc2cccc(Nc3ccccc3)c12 [ANS, 8-anilinonaphthalene-1-sulfonic acid]

thermal melting temperature, circular dichroism, +SAM [2, 15]: 40.5 ± 0.5 °C
thermal melting temperature, circular dichroism, +SAM [4, 15]: 47.3 ± 0.3 °C
Kd [6]: 1500 ± 100 nM
thermal melting temperature, circular dichroism, +SAM [7, 15]: 46.8 ± 0.5 °C
Kd ([8]; SAM): 2200 ± 700 nM
Kd [10]: 1800 ± 500 nM
Molecule: C[S+](CC[C@H](N)C(=O)[O-])C[C@H]1O[C@@H](n2cnc3c(N)ncnc32)[C@H](O)[C@@H]1O (stereo partly shown) [SAM, S-adenosylmethionine]

B1: TPMT*6: naturally occurring TPMT variant, Y180F, purified recombinant protein (protein, UniProt P51580 1-245, looked up, variant Y180F)
Thiopurine S-methyltransferase: T1 sequence (P51580 1-245 Y180F)
in vitro enzyme functionality [11]: fully functional; also recorded: normal functionality
thermal melting temperature, circular dichroism, no ligand [12]: 41.4 ± 1.1 °C

B2: TPMT*8: naturally occurring TPMT variant, R215H, purified recombinant protein (protein, UniProt P51580 1-245, looked up, variant R215H)
Thiopurine S-methyltransferase: T1 sequence (P51580 1-245 Y180F) with F180Y, R215H
reported in vivo enzyme activity class [13]: intermediate
in vitro enzyme functionality [11]: fully functional; also recorded: normal functionality
thermal melting temperature, circular dichroism, no ligand [12]: 46.5 ± 0.4 °C

B3: TPMTwt: recombinant wild-type human thiopurine S-methyltransferase (residues 1–245) (protein, UniProt P51580 1-245, looked up)
Thiopurine S-methyltransferase: T1 sequence (P51580 1-245 Y180F) with F180Y
thermal melting temperature, circular dichroism, no ligand [12]: 46.4 ± 0.6 °C
